Test results: ChEMBL document CHEMBL3872252, “New bithiazolyl hydrazones: Novel synthesis, characterization and antitubercular evaluation” (Bioorg Med Chem Lett, 2017)
Values after ≈ are worked out from the molar mass of the structure shown.

Columns and labels:
[1] = Antitubercular activity against Mycobacterium tuberculosis H37Ra ATCC 25177 dormant stage infected in human THP1 cells measured on day 12 by nitrate reductase assay; assay type: functional, THP-1; settings: ATCC 25177, 288 h
[2] = Antitubercular activity against Mycobacterium tuberculosis H37Ra ATCC 25177 active stage infected in human THP1 cells measured on day 8 by nitrate reductase assay; assay type: functional, THP-1; settings: ATCC 25177, 192 h
[3] = Antitubercular activity against Mycobacterium tuberculosis H37Ra ATCC 25177 active stage measured on day 8 by XTT reduction menadione based two-fold dilution assay; assay type: functional; settings: ATCC 25177, 192 h
Method in brief: (§1)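 M. tuberculosis H37Ra ATCC 25177 was exposed to 0.7–100 μg/mL in two-fold steps (0.7, 1.5, 3.1 … 100). Active stage was read after 8 days and dormant stage after 12 days of incubation. Inhibition was read by XTT reduction menadione assay (XRMA), absorbance 470 nm. MIC90 is the concentration giving ≥90% inhibition (µg/mL).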

[4] = Antitubercular activity against Mycobacterium tuberculosis H37Ra ATCC 25177 dormant stage measured on day 12 by XTT reduction menadione based two-fold dilution assay; assay type: functional; settings: ATCC 25177, 288 h; method in brief: as §1
[5] = Antitubercular activity against Mycobacterium bovis BCG ATCC 35743 active stage measured on day 8 by nitrate reductase based two-fold dilution assay; assay type: functional, Mycobacterium bovis BCG str. ATCC 35743; settings: Mycobacterium tuberculosis variant bovis BCG, ATCC 35743, 192 h
[6] = Antitubercular activity against Mycobacterium bovis BCG ATCC 35743 dormant stage measured on day 12 by nitrate reductase based two-fold dilution assay; assay type: functional, Mycobacterium bovis BCG str. ATCC 35743; settings: Mycobacterium tuberculosis variant bovis BCG, ATCC 35743, 288 h
[7] = Cytotoxicity against human THP1 cells by MTT assay; assay type: toxicity, cell-based, THP-1; settings: for GI50: THP1 cells; for GI90: thp-1
[8] = Cytotoxicity against human MCF7 cells by MTT assay; assay type: toxicity, cell-based; settings: for GI50: MCF7 cells; for GI90: mcf7
[9] = Cytotoxicity against human HCT116 cells by MTT assay; assay type: toxicity, cell-based, HCT-116; settings: for GI50: HCT116 cells; for GI90: hct-116
[10] = Selectivity index, ratio of GI50 for human MCF7 cells to MIC90 for Mycobacterium tuberculosis H37Ra ATCC 25177 active stage; assay type: toxicity, cell-based; settings: read-out: Selectivity Index
Method in brief: (§2)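 Cytotoxicity was measured on human MCF-7, HCT116 and THP-1 cells by MTT assay, with paclitaxel as reference. GI50 is the concentration inhibiting 50% of cell growth. The selectivity index is GI50 for the given cell line divided by MIC90 for the given mycobacterial strain and stage.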

[11] = Selectivity index, ratio of GI50 for human MCF7 cells to MIC90 for Mycobacterium tuberculosis H37Ra ATCC 25177 dormant stage; assay type: toxicity, cell-based; settings: read-out: Selectivity Index
Method in brief: (§3)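 Cytotoxicity was measured on human MCF-7, HCT116 and THP-1 cells by MTT assay, with paclitaxel as reference. The selectivity index is GI50 for the given cell line divided by MIC90 for the given mycobacterial strain and stage.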

[12] = Selectivity index, ratio of GI50 for human MCF7 cells to MIC90 for Mycobacterium bovis BCG ATCC 35743 active stage; assay type: toxicity, cell-based; settings: read-out: Selectivity Index; method in brief: as §2
[13] = Selectivity index, ratio of GI50 for human MCF7 cells to MIC90 for Mycobacterium bovis BCG ATCC 35743 dormant stage; assay type: toxicity, cell-based; settings: read-out: Selectivity Index; method in brief: as §3
[14] = Selectivity index, ratio of GI50 for human HCT116 cells to MIC90 for Mycobacterium tuberculosis H37Ra ATCC 25177 active stage; assay type: toxicity, cell-based, HCT-116; settings: read-out: Selectivity Index; method in brief: as §2
[15] = Selectivity index, ratio of GI50 for human HCT116 cells to MIC90 for Mycobacterium tuberculosis H37Ra ATCC 25177 dormant stage; assay type: toxicity, cell-based, HCT-116; settings: read-out: Selectivity Index; method in brief: as §3
[16] = Selectivity index, ratio of GI50 for human HCT116 cells to MIC90 for Mycobacterium bovis BCG ATCC 35743 active stage; assay type: toxicity, cell-based, HCT-116; settings: read-out: Selectivity Index; method in brief: as §2
[17] = Selectivity index, ratio of GI50 for human HCT116 cells to MIC90 for Mycobacterium bovis BCG ATCC 35743 dormant stage; assay type: toxicity, cell-based, HCT-116; settings: read-out: Selectivity Index; method in brief: as §3
[18] = Selectivity index, ratio of GI50 for human THP1 cells to MIC90 for Mycobacterium tuberculosis H37Ra ATCC 25177 active stage; assay type: toxicity, cell-based, THP-1; settings: read-out: Selectivity Index; method in brief: as §2
[19] = Selectivity index, ratio of GI50 for human THP1 cells to MIC90 for Mycobacterium tuberculosis H37Ra ATCC 25177 dormant stage; assay type: toxicity, cell-based, THP-1; settings: read-out: Selectivity Index; method in brief: as §3
[20] = Selectivity index, ratio of GI50 for human THP1 cells to MIC90 for Mycobacterium bovis BCG ATCC 35743 active stage; assay type: toxicity, cell-based, THP-1; settings: read-out: Selectivity Index; method in brief: as §2
[21] = Selectivity index, ratio of GI50 for human THP1 cells to MIC90 for Mycobacterium bovis BCG ATCC 35743 dormant stage; assay type: toxicity, cell-based, THP-1; settings: read-out: Selectivity Index; method in brief: as §3
Escherichia coli [22] = experiment: Growth inhibition of Escherichia coli at 30 ug/ml; assay type: functional; settings: read-out: GI
Escherichia coli [23] = experiment: Growth inhibition of Escherichia coli at 10 ug/ml; assay type: functional; settings: read-out: GI
Escherichia coli [24] = experiment: Growth inhibition of Escherichia coli at 3 ug/ml; assay type: functional; settings: read-out: GI
Method in brief: (§4)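 Screened against Gram-negative E. coli and P. aeruginosa and Gram-positive S. aureus and B. subtilis. Compound was tested at 3 µg/ml, and the read-out is percent growth inhibition.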

Pseudomonas aeruginosa [25] = experiment: Growth inhibition of Pseudomonas aeruginosa at 30 ug/ml; assay type: functional; settings: read-out: GI
Pseudomonas aeruginosa [26] = experiment: Growth inhibition of Pseudomonas aeruginosa at 10 ug/ml; assay type: functional; settings: read-out: GI
Pseudomonas aeruginosa [27] = experiment: Growth inhibition of Pseudomonas aeruginosa at 3 ug/ml; assay type: functional; settings: read-out: GI; method in brief: as §4
Staphylococcus aureus [28] = experiment: Growth inhibition of Staphylococcus aureus at 30 ug/ml; assay type: functional; settings: read-out: GI
Staphylococcus aureus [29] = experiment: Growth inhibition of Staphylococcus aureus at 10 ug/ml; assay type: functional; settings: read-out: GI
Staphylococcus aureus [30] = experiment: Growth inhibition of Staphylococcus aureus at 3 ug/ml; assay type: functional; settings: read-out: GI; method in brief: as §4
Bacillus subtilis [31] = experiment: Growth inhibition of Bacillus subtilis at 30 ug/ml; assay type: functional; settings: read-out: GI
Bacillus subtilis [32] = experiment: Growth inhibition of Bacillus subtilis at 10 ug/ml; assay type: functional; settings: read-out: GI
Bacillus subtilis [33] = experiment: Growth inhibition of Bacillus subtilis at 3 ug/ml; assay type: functional; settings: read-out: GI; method in brief: as §4

C/C(=N\Nc1nc(-c2ccc(Cl)cc2)cs1)c1sc(-c2ccccc2)nc1C
MIC90 [1]: > 100 µg/mL
MIC90 [2]: > 100 µg/mL
IC50 [3]: 0.12 µg/mL (≈ 0.282 µM)
MIC90 [3]: > 100 µg/mL
IC50 [4]: 0.24 µg/mL (≈ 0.565 µM)
MIC90 [4]: > 100 µg/mL
IC50 [5]: 17 µg/mL (≈ 40 µM)
MIC90 [5]: 77.8 µg/mL (≈ 183 µM)
IC50 [6]: 26.6 µg/mL (≈ 62.5 µM)
MIC90 [6]: 83.7 µg/mL (≈ 197 µM)
GI50 [7]: > 100 µg/mL
GI90 [7]: > 100 µg/mL
GI50 [8]: > 100 µg/mL
GI90 [8]: > 100 µg/mL
GI50 [9]: > 100 µg/mL
GI90 [9]: > 100 µg/mL
selectivity ratio [10]: 1
selectivity ratio [11]: 1
selectivity ratio [12]: 1
selectivity ratio [13]: 1
selectivity ratio [14]: 1
selectivity ratio [15]: 1
selectivity ratio [16]: 1
selectivity ratio [17]: 1
selectivity ratio [18]: 1
selectivity ratio [19]: 1
selectivity ratio [20]: 1
selectivity ratio [21]: 1
inhibition of growth at 30 µg/mL (Escherichia coli [22]): 89.7%
inhibition of growth at 10 µg/mL (Escherichia coli [23]): 80.4%
inhibition of growth at 3 µg/mL (Escherichia coli [24]): 69.1%
inhibition of growth at 30 µg/mL (Pseudomonas aeruginosa [25]): 90.6%
inhibition of growth at 10 µg/mL (Pseudomonas aeruginosa [26]): 80.3%
inhibition of growth at 3 µg/mL (Pseudomonas aeruginosa [27]): 67.7%
inhibition of growth at 30 µg/mL (Staphylococcus aureus [28]): 89.2%
inhibition of growth at 10 µg/mL (Staphylococcus aureus [29]): 79.3%
inhibition of growth at 3 µg/mL (Staphylococcus aureus [30]): 67.1%
inhibition of growth at 30 µg/mL (Bacillus subtilis [31]): 88.4%
inhibition of growth at 10 µg/mL (Bacillus subtilis [32]): 77.7%
inhibition of growth at 3 µg/mL (Bacillus subtilis [33]): 64.5%

C/C(=N\Nc1nc(-c2ccc(F)cc2)cs1)c1sc(-c2ccccc2)nc1C
MIC90 [1]: > 100 µg/mL
MIC90 [2]: > 100 µg/mL
IC50 [3]: > 100 µg/mL
MIC90 [3]: > 100 µg/mL
IC50 [4]: > 100 µg/mL
MIC90 [4]: > 100 µg/mL
IC50 [5]: > 100 µg/mL
MIC90 [5]: > 100 µg/mL
IC50 [6]: > 100 µg/mL
MIC90 [6]: > 100 µg/mL
GI50 [7]: > 100 µg/mL
GI90 [7]: > 100 µg/mL
GI50 [8]: > 100 µg/mL
GI90 [8]: > 100 µg/mL
GI50 [9]: > 100 µg/mL
GI90 [9]: > 100 µg/mL
selectivity ratio [10]: 1
selectivity ratio [11]: 1
selectivity ratio [12]: 1
selectivity ratio [13]: 1
selectivity ratio [14]: 1
selectivity ratio [15]: 1
selectivity ratio [16]: 1
selectivity ratio [17]: 1
selectivity ratio [18]: 1
selectivity ratio [19]: 1
selectivity ratio [20]: 1
selectivity ratio [21]: 1
inhibition of growth at 30 µg/mL (Escherichia coli [22]): 74.7%
inhibition of growth at 10 µg/mL (Escherichia coli [23]): 74%
inhibition of growth at 3 µg/mL (Escherichia coli [24]): 72.5%
inhibition of growth at 30 µg/mL (Pseudomonas aeruginosa [25]): 74%
inhibition of growth at 10 µg/mL (Pseudomonas aeruginosa [26]): 73.2%
inhibition of growth at 3 µg/mL (Pseudomonas aeruginosa [27]): 71.5%
inhibition of growth at 30 µg/mL (Staphylococcus aureus [28]): 73.2%
inhibition of growth at 10 µg/mL (Staphylococcus aureus [29]): 72.5%
inhibition of growth at 3 µg/mL (Staphylococcus aureus [30]): 70.7%
inhibition of growth at 30 µg/mL (Bacillus subtilis [31]): 71.1%
inhibition of growth at 10 µg/mL (Bacillus subtilis [32]): 70.2%
inhibition of growth at 3 µg/mL (Bacillus subtilis [33]): 68.5%

C/C(=N\Nc1nc(-c2ccc(C)cc2)cs1)c1sc(C)nc1C
MIC90 [1]: 82.8 µg/mL (≈ 242 µM)
MIC90 [2]: 74.3 µg/mL (≈ 217 µM)
IC50 [3]: 11.1 µg/mL (≈ 32.3 µM)
MIC90 [3]: > 100 µg/mL
IC50 [4]: 8.35 µg/mL (≈ 24.4 µM)
MIC90 [4]: 65.8 µg/mL (≈ 192 µM)
IC50 [5]: 17.9 µg/mL (≈ 52.4 µM)
MIC90 [5]: 54.8 µg/mL (≈ 160 µM)
IC50 [6]: 9.67 µg/mL (≈ 28.2 µM)
MIC90 [6]: 83.2 µg/mL (≈ 243 µM)
GI50 [7]: > 100 µg/mL
GI90 [7]: > 100 µg/mL
GI50 [8]: > 100 µg/mL
GI90 [8]: > 100 µg/mL
GI50 [9]: > 100 µg/mL
GI90 [9]: > 100 µg/mL
selectivity ratio [10]: 1
selectivity ratio [11]: 2
selectivity ratio [12]: 1
selectivity ratio [13]: 10
selectivity ratio [14]: 1
selectivity ratio [15]: 2
selectivity ratio [16]: 1
selectivity ratio [17]: 10
selectivity ratio [18]: 1
selectivity ratio [19]: 2
selectivity ratio [20]: 1
selectivity ratio [21]: 10
inhibition of growth at 30 µg/mL (Escherichia coli [22]): 73.7%
inhibition of growth at 10 µg/mL (Escherichia coli [23]): 83.3%
inhibition of growth at 3 µg/mL (Escherichia coli [24]): 79.8%
inhibition of growth at 30 µg/mL (Pseudomonas aeruginosa [25]): 72.8%
inhibition of growth at 10 µg/mL (Pseudomonas aeruginosa [26]): 83.5%
inhibition of growth at 3 µg/mL (Pseudomonas aeruginosa [27]): 79.6%
inhibition of growth at 30 µg/mL (Staphylococcus aureus [28]): 72%
inhibition of growth at 10 µg/mL (Staphylococcus aureus [29]): 82.4%
inhibition of growth at 3 µg/mL (Staphylococcus aureus [30]): 78.6%
inhibition of growth at 30 µg/mL (Bacillus subtilis [31]): 69.9%
inhibition of growth at 10 µg/mL (Bacillus subtilis [32]): 81%
inhibition of growth at 3 µg/mL (Bacillus subtilis [33]): 76.9%
